Measurements from different studies.
Lines come from different studies, so protocols differ.
Target: Mitogen-activated protein kinase kinase kinase 2 (MAP3K2, Homo sapiens, UniProt Q9Y2U5)
Sequence (Q9Y2U5 1-619, as in one of the studies): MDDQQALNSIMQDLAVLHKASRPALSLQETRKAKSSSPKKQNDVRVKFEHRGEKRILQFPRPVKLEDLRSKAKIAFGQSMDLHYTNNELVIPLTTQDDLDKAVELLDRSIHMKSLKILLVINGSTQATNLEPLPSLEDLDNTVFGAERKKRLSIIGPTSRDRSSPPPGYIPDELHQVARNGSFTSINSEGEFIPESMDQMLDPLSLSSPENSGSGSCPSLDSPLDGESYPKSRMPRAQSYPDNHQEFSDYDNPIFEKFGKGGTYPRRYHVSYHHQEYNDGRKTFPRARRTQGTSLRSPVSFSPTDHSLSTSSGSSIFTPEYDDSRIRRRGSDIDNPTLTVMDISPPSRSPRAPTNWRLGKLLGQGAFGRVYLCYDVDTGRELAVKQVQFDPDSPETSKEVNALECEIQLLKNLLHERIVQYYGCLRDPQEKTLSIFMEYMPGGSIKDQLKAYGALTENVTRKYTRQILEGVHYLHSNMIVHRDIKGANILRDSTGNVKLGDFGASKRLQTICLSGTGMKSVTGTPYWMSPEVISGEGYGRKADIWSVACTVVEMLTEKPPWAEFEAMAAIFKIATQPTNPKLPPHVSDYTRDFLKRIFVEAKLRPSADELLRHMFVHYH

Structure (SMILES) | effect on | mode | method | cells | concentration | endpoint | value
Nc1ncnc2occ(-c3ccc(NC(=O)Nc4cc(C(F)(F)F)ccc4F)cc3)c12 | cell-free assay | inhibitor | – | – | 20 µM | remaining signal | 1.4%
Cc1nc(C2CCN(C(=O)c3ccc(OC(F)(F)F)cc3N)CC2)c2ncc(N3CCN(C)CC3)cc2n1 | cell-free assay | – | competition with immobilised ligand | – | 1 µM | remaining binding | 100%
O=C1Nc2ccc(Cl)cc2C1=Cc1cc(Cl)c(O)c(Cl)c1 | cell-free assay | – | – | – | 0.5 µM | remaining signal | 95.7%
COc1cc(Cl)c(C(=O)N[C@@H](CN[C@H]2CC[C@@H](N)CC2)Cc2ccc(C#N)cc2)cc1-c1ccc(CN[C@H](C)c2ccc(C)cc2)o1 | enzyme activity | inhibitor | – | – | 1 µM | remaining activity | 110%
Cc1ccc(C(=O)NCc2ccsc2)cc1C#Cc1cn(C(C)C)c2ncnc(N)c12 | enzyme activity | inhibitor | – | – | 1 µM | activity vs control | 61%
Cc1c(C(=O)O)cc(-c2ccc(C3CCNCC3)cc2)c2ccc(-c3ccc(C(F)(F)F)cc3)cc12 | binding | – | competition with immobilised ligand | – | 1 µM | remaining binding | 100%
COc1cc2c(Nc3ccc(Br)cc3F)ncnc2cc1OCC1CCN(C)CC1 | cell-free assay | – | – | – | 0.5 µM | remaining signal | 108%
CCN1CCN(Cc2ccc(NC(=O)c3ccc(C)c(/C=C/c4cnc5[nH]ccc5c4OC)c3)cc2C(F)(F)F)CC1 | target engagement in cells | inhibitor | chemoproteomics | A-375 | 0.5 µM | inhibition | -0.738%
CC(C)(C)c1nc(-c2cccc(NS(=O)(=O)c3c(F)cccc3F)c2F)c(-c2ccnc(N)n2)s1 | enzyme activity | inhibitor | radiometric | – | 1 µM | remaining activity | 57%
CCOc1cc(-c2nncn2C)ccc1Nc1ncc2cc(C)nc(NCC(C)(C)C)c2n1 | cell-free assay | – | TR-FRET | – | 1 µM | inhibition | ≤ 15%
CN([C@@H]1CCc2c(CC(=O)O)c3ccccc3n2C1)S(=O)(=O)c1ccc(F)cc1 | cell-free assay | – | competition with immobilised ligand | – | 1 µM | remaining binding | 100%
N#CCCc1ccc2c(c1)-c1[nH]c3ccc([N+](=O)[O-])cc3c1CC(=O)N2 | cell-free assay | – | – | – | 0.5 µM | remaining signal | 61.5%
CS(=O)(=O)N1CCCC(NC(=O)[C@H](CCC2CCCCC2)NC(=O)c2ccc(CNc3ncnc4c3nnn4-c3ccccc3)cc2)C1 (some centres unmarked) | cell-free assay | – | competition with immobilised ligand | – | 0.1 µM | remaining binding | 100%
O=C(Nc1cnn(-c2csc(C(=O)NC3COC3)c2)c1)Nc1c(F)cccc1Cl | enzyme activity | inhibitor | – | – | 5 µM | remaining activity | 80.1%
